Source: ChEMBL document CHEMBL1156154, “Heterocyclic fused pyridone carboxylic acid M(1) positive allosteric modulators” (Bioorg Med Chem Lett, 2010)
Activity calls are given as the source filed them. The calls are words filed in the database; no cut-off is given here.

What was measured:
[1] = biological target: T1, Muscarinic acetylcholine receptor M1 (Homo sapiens) (UniProt P11229); assay: Positive allosteric modulator activity at human muscarinic M1 receptor expressed in CHO cells assessed as effect on acetylcholine-induced intracellular calcium mobilization by FLIPR assay; type: functional, cell-based
T1 sequence (whole entry): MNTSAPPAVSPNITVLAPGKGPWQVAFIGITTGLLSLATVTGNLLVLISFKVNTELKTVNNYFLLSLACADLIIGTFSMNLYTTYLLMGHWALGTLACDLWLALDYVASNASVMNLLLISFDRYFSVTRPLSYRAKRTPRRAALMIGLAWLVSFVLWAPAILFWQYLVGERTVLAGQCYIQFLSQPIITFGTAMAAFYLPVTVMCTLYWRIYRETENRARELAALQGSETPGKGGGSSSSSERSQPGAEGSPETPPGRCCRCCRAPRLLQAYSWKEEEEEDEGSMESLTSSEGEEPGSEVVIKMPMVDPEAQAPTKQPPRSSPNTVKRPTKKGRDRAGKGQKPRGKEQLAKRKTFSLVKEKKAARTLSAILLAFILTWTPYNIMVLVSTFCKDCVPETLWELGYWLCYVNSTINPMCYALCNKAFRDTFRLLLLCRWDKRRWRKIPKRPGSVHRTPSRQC
How it was run: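 CHO cells expressing human M1 were run with an EC20 concentration of acetylcholine. Calcium mobilization was read on a FLIPR384. Potency is reported as the inflection point. Percent max is the compound plus EC20 ACh response relative to the maximal acetylcholine effect.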

[2] = biological target: T2, Muscarinic acetylcholine receptor M4 (Homo sapiens) (UniProt P08173); assay: Positive allosteric modulator activity at human muscarinic M4 receptor expressed in CHO cells assessed as effect on acetylcholine-induced intracellular calcium mobilization by FLIPR assay; type: functional, cell-based
T2 sequence (whole entry): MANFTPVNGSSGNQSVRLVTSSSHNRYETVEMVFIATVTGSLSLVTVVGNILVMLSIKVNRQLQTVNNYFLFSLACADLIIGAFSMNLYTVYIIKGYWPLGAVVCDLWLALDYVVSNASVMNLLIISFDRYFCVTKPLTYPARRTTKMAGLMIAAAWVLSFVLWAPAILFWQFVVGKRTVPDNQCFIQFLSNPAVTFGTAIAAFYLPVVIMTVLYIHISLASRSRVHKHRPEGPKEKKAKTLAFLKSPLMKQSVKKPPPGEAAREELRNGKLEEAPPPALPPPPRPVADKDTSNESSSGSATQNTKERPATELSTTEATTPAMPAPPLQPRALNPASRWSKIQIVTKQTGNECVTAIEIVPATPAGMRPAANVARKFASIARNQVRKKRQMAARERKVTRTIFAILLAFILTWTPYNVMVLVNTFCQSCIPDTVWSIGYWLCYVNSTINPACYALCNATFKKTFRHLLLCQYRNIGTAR

[3] = biological target: T3, Muscarinic acetylcholine receptor M2 (Homo sapiens) (UniProt P08172); assay: Positive allosteric modulator activity at human muscarinic acetylcholine M2 receptor expressed in CHO cells assessed as effect on acetylcholine-induced intracellular calcium mobilization by FLIPR assay; type: functional, cell-based
T3 sequence (whole entry): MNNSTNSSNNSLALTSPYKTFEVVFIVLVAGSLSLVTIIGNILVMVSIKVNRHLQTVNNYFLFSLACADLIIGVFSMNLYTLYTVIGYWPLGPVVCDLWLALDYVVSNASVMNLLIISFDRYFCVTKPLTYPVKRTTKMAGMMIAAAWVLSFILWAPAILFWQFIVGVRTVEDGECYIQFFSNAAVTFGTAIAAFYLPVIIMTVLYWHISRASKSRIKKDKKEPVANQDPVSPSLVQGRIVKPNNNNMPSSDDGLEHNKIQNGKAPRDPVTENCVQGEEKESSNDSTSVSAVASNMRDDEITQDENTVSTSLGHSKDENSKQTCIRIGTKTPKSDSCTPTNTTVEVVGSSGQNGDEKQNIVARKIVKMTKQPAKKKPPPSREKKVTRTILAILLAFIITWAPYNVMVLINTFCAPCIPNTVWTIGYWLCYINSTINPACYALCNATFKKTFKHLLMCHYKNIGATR

[4] = system: Brain; assay: Drug level in Sprague-Dawley rat brain at 10 mg/kg, po; type: ADME, organism-based; parameters: dose 10 mg/kg, route oral; details: in vivo, read-out: Drug uptake
[5] = biological target: Muscarinic acetylcholine receptor M3 (Homo sapiens) (UniProt P20309); assay: Positive allosteric modulator activity at human muscarinic M3 receptor expressed in CHO cells assessed as effect on acetylcholine-induced intracellular calcium mobilization by FLIPR assay; type: functional, cell-based
[6] = system: Rattus norvegicus; assay: Plasma concentration in Sprague-Dawley rat at 10 mg/kg, po; type: ADME, organism-based; parameters: dose 10 mg/kg, route oral; details: in vivo
[7] = Plasma protein binding in rat serum by equilibrium dialysis method
[8] = Ratio of drug level in CSF to fraction unbound in plasma in rat; type: ADME; details: in vivo
How it was run: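 Sprague–Dawley rats dosed orally at 10 mg/kg in 0.5% methocel. CSF level divided by unbound plasma level. Unbound fraction comes from rat plasma protein binding by equilibrium dialysis.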

[9] = Plasma protein binding in human serum by equilibrium dialysis method
[10] = system: Cerebrospinal fluid; assay: Drug level in Sprague-Dawley rat CSF at 10 mg/kg, po; type: ADME, organism-based; parameters: dose 10 mg/kg, route oral; details: in vivo, read-out: Drug uptake
[11] = Ratio of drug level in brain to plasma in Sprague-Dawley rat at 10 mg/kg, po; type: ADME, organism-based; parameters: dose 10 mg/kg, route oral
[12] = Clearance in rat at 10 mg/kg, po and 2 mg/kg, iv; type: ADME, organism-based; details: in vivo
How it was run: (§1)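 Rat pharmacokinetics, oral dosing at 10 mpk and intravenous dosing at 2 mpk. Bioavailability, half-life and clearance derived from these profiles.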

[13] = Bioavailability in rat at 10 mg/kg, po and 2 mg/kg, iv; type: ADME, organism-based; details: in vivo; how it was run: as §1
[14] = Half life in rat at 10 mg/kg, po and 2 mg/kg, iv; type: ADME, organism-based; details: in vivo; how it was run: as §1
[15] = species on record: Mus musculus; assay: Effect on behavioral activity in mouse contextual fear conditioning model assessed as episodic memory; type: functional, organism-based
[16] = Ratio of drug level in CSF to fraction unbound in plasma in P-glycoprotein deficient mouse; type: ADME; details: in vivo
How it was run: (§2)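 CF-1 wild-type and P-gp knockout mice were dosed, and plasma and CSF were taken 30 min later. The CSF to unbound plasma ratio was then calculated.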

[17] = Ratio of drug level in CSF to fraction unbound in plasma in CF-1 mouse; type: ADME; details: in vivo; how it was run: as §2

Sequence of Muscarinic acetylcholine receptor M3 (Homo sapiens) (P20309 whole entry, looked up): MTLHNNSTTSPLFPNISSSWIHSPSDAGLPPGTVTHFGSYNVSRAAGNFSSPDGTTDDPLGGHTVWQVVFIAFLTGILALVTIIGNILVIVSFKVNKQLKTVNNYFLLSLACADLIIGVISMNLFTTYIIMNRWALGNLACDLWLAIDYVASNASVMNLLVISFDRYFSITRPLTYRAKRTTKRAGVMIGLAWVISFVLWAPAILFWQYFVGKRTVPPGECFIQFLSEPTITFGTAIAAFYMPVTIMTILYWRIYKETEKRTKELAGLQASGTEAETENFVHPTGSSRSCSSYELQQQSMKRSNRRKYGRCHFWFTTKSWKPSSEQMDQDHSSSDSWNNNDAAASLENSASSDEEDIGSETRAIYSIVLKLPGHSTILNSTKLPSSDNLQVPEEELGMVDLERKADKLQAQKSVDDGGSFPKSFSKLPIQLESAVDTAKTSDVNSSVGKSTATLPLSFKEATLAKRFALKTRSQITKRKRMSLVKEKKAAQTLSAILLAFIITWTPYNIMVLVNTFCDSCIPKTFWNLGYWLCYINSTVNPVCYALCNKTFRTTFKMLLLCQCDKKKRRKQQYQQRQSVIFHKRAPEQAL

Row | IP [1] | Activity [2] | Activity [3] | concentration [4] | Activity [5] | concentration [6] | fraction unbound [7] | Ratio [8] | fraction unbound [9] | concentration [10] | Kp [11] | clearance [12] | bioavailability [13] | half-life [14] | Ratio [16] | Ratio [17] | Structure (SMILES) | Activity [15]
1 | 0.25 µM | inactive | inactive | 1200 nM | inactive | 78500 nM | 0.011 | 0.03 | 0.125 | 24 nM | 0.15 |  |  |  |  |  | Cc1ccn(-c2ccc(Cn3cc(C(=O)O)c(=O)c4ccncc43)cc2)n1 | 
2 | 0.34 µM | inactive | inactive | 159 nM | inactive | 9420 nM | 0.094 | 0.05 | 0.279 | 42 nM | 0.02 |  |  |  |  |  | Cn1cc(-c2ccc(Cn3cc(C(=O)O)c(=O)c4sccc43)nc2)cn1 | 
3 | 0.52 µM | inactive | inactive | 316 nM | inactive | 4240 nM | 0.132 | 0.21 | 0.14 | 123 nM | 0.07 | 6.8 mL/min/kg | 33% | 3.7 h | 0.16 | 0.05 | O=C(O)c1cn(Cc2ccc(-n3cccn3)cc2)c2ccsc2c1=O | inactive
